Each structure is given as a SMILES string. Activity calls are given as the source filed them.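 How the source made its calls: active means viability loss with fitted half-maximal concentration at most ten times the top valid dose; inconclusive means flat fit with 30 to 70% inhibition, or poor fit; inactive means the rest, including rising signal.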

For the first experiment, the system named is SK-MEL-5 viability, CellTiter-Glo ATP luminescence, 24 h. Nature of the experiment: ATP-based growth inhibition in SK-MEL-5 cells – cell-based, CellTiter-Glo luminescence, dry powder samples, orthogonal assay for MITF inhibitor project, dose response (AID 540347).
Settings: not given
In short, it runs like this:
(§1)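 System – SK-MEL-5 melanoma cell line · Measure – cell viability · Technique – CellTiter-Glo luminescence measuring cellular ATP · Doses – pin-transferred dose series · Medium – phenol red-free culture medium · Schedule – 24 h compound exposure, 37 °C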
`Cc1[nH]c2ccccc2c1C(=O)CCl`: the IC50 was 27.7 µM.
The same measure, in the same setting: under `CC1(C)CC(NC(=O)c2ccc(Cl)c(S(=O)(=O)N(Cc3ccccc3)c3ccccc3)c2)CC(C)(C)N1` stands 29.2 µM; under `O=C(COc1ccccc1)N/N=C/c1ccc([N+](=O)[O-])o1`, 35.5 µM.
The same measure, in the same setting: under `Cc1cc(C(C)(C)C)cc(C)c1Cn1c2[n+](c3ccc(C(F)(F)F)cc31)CCCCC2` stands 27.1 µM.
The same measure, in the same setting: under `COc1ccc(S(=O)(=O)N(C(C)=O)c2ccc(OC(C)=O)c3ccccc23)cc1[N+](=O)[O-]` stands 6.58 µM.
As to `O=c1c(Cl)c2oc3ccccc3nc-2c2ccccc12`, the IC50 is 24.7 µM.
Turning to `CC(C)C(CCNC1CCN(C)CC1)c1ccc(Cl)cc1` (stereo not given), the IC50 is 36.5 µM.
For `CCN1CCN(C2=C(NS(=O)(=O)c3ccc(Br)cc3)C(=O)c3ccccc3C2=O)CC1`, the IC50 is 33.5 µM.
With `CC1=NNC(=O)/C1=C\c1cn(-c2ccccc2)nc1-c1ccc(F)cc1`, the IC50 was 25.4 µM.
Same read-out and setting: the result for `CCN1CCCC1CNC(=O)c1ccc2c(c1)NC(=O)/C(=C\c1ccc(C)cc1)S2` (stereo not given) reads 29.1 µM; that for `COc1cc2c(cc1OC)C(c1ccccc1)N(C(=O)CCl)CC2` (stereo not given), 28.4 µM.
On the same count and under the same terms, under `C=CCNC1=C(Cl)C(=O)c2ccccc2C1=O` stands 14.3 µM; under `CN(C)CCCNC(=O)/C(=C\c1ccc(-c2ccc(Br)cc2)o1)NC(=O)c1ccccc1`, 32 µM; under `CCN1c2ccccc2NC2N=C(OC)C(c3ccccc3)C21` (stereo not given), 4.78 µM.
Same read-out and setting: the result for `N=c1n(CCN2CCCC2)c2ccccc2n1CC(O)c1ccc(Cl)c(Cl)c1` (stereo not given) reads 30.5 µM; that for `Cc1nc2ccccc2n1/N=C/c1ccc([N+](=O)[O-])s1`, 9.51 µM.

Test system in the next experiment: not listed separately
The description is as above. The settings on record: SK-MEL-5 viability, CellTiter-Glo ATP luminescence, 24 h; at 35 µM (top of the series). In short, it runs like this: as §1
In the case of `COc1cc(/C=N/NC(N)=O)c(Br)cc1OCC(=O)Nc1ccccc1C`, the activity change, negative = inhibition was -15.2% (inactive).
On the same count and under the same terms, the result for `Cc1ccc(C(O)(c2ccc(C)c(C)c2)C2CN3CCC2CC3)cc1C` (stereo not given) reads -2.1% (inactive); that for `Cc1ccc(C(=O)N/N=C/c2ccc([N+](=O)[O-])s2)cc1`, -12.1% (inactive); that for `CC1CCN(CC(CS(=O)(=O)c2ccc([N+](=O)[O-])cc2)N2CCC(C)CC2)CC1` (stereo not given), 3.72% (inactive).
Take `Cc1oc(-c2ccc(Cl)cc2)nc1CN1CCC(C(=O)NCCCN2CCCC(C)C2)CC1` (stereo not given): the activity change, negative = inhibition is -12.1% (inactive).
Same read-out and setting: under `Cc1ccc(C(C)C)c(OCc2nn(CC(=O)c3ccc(Cl)cc3)c3[n+]2CCCCC3)c1` stands -4.44% (inactive).
On the same count and under the same terms, under `O=C(Nc1ccc(-c2nc3ncccc3o2)cc1)c1ccc([N+](=O)[O-])o1` stands 6.95% (inactive); under `CCN(CC)CCNC(=O)c1c(C)n(-c2ccccc2)c2cc(Br)c(OC)cc12`, -13.7% (inactive); under `CC1CCCCC1NC(=O)/C(C#N)=C/C=C/c1ccccc1[N+](=O)[O-]` (stereo not given), 9.93% (inactive).

The record behind these values is PubChem BioAssay AID540347 (Broad Institute, 2011).
